Source: ChEMBL document CHEMBL1150837, “New sesquiterpene derivatives from the sponge Dysidea species with a selective inhibitor profile against human phospholipase A2 and other leukocyte functions” (J Nat Prod, 2001)
Activity calls are given as the source filed them. No cut-off for these calls is given here.

Tests used:
[1] = Cytotoxicity against human neutrophils up to 10 uM after 16 to 40 hrs by MTT assay; format: cell-based; settings: neutrophil
Outline: (§1)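 Cytotoxicity measured on purified human neutrophils as mitochondrial-dependent reduction of MTT to formazan; compounds tested up to 10 µM, reported as % inhibition of viability. Mean ± SEM, n = 6.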

[2] = target: T1, Cytosolic phospholipase A2 (Mus musculus) (UniProt P47713); assay: Inhibition of group 4 cytosolic phospholipase A2 in mouse RAW264.7 cells; format: cell-based
T1 sequence (whole entry): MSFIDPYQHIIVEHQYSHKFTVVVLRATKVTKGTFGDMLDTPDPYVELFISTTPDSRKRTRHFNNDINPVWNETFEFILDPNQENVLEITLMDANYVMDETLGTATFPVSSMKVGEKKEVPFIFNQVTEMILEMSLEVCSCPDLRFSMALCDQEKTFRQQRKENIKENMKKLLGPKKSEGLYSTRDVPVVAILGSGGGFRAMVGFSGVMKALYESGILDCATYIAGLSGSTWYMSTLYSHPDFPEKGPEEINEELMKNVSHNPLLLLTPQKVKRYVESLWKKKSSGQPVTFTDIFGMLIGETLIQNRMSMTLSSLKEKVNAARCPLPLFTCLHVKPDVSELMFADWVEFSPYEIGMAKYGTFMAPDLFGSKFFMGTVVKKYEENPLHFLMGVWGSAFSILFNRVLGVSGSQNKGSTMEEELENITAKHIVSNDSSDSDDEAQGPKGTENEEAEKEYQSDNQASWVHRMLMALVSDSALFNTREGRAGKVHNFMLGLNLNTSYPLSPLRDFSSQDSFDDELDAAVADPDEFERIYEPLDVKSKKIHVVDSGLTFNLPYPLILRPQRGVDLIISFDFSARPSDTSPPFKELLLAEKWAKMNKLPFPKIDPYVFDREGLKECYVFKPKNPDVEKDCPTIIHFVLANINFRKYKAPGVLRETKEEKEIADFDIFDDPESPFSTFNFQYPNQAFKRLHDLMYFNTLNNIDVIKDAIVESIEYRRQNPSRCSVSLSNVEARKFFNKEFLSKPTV
Outline: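 Enzyme source was cytosolic fractions of RAW 264.7 cells. Substrate was 1-palmitoyl-2-[14C]arachidonyl-PC (2 × 10^6 cpm). Compounds were added in methanol (final <1%) just before the enzyme. After 60 min at 37 °C, the reaction was stopped with isopropanol/heptane/0.5 M H2SO4 and extracted into hexane with silica gel. Released arachidonate was counted.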

[3] = target: Acidic phospholipase A2 2 (Naja naja) (UniProt P15445); assay: Inhibition of Naja naja venom group 1 secretory phospholipase A2 at 10 uM by liquid scintillation counting
Outline: (§2)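 Enzyme diluted in 100 mM Tris-HCl, 1 mM CaCl2, pH 7.5, preincubated 5 min at 37 °C with compound or vehicle. Substrate was autoclaved E. coli CECT 101 membranes labelled with [3H]oleic acid. Reaction ran 15 min, stopped with ice-cold BSA (0.07% w/v final), spun 1200g 10 min at 4 °C, supernatant counted. IC50 from ≥4 concentrations; mean ± SEM, n = 6.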

[4] = target: T1, Cytosolic phospholipase A2 (Mus musculus); assay: Inhibition of group 4 cytosolic phospholipase A2 in mouse RAW264.7 cells at 10 uM; format: cell-based
Outline: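 Enzyme was the cytosolic fraction of RAW 264.7 macrophages. Substrate 1-palmitoyl-2-[14C]arachidonyl-sn-glycero-3-phosphocholine. Compound added in methanol (<1% final) just before the enzyme. Incubation 60 min at 37 °C, stopped with isopropanol-heptane-H2SO4. Released arachidonate extracted into hexane, cleaned on silica gel and counted. Mean ± SEM, n = 6.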

Phospholipase A2 = target: T2, Phospholipase A2 (Apis mellifera, UniProt P00630); assay: Inhibition of bee venom group 3 secretory phospholipase A2 by liquid scintillation counting; outline: as §2
T2 sequence (P00630 whole entry): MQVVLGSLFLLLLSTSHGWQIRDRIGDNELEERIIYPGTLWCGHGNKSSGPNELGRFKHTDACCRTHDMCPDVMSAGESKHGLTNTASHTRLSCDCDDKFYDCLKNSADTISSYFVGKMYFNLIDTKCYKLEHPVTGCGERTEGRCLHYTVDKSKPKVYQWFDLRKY

[5] = target: T3, Phospholipase A2, membrane associated (Homo sapiens, UniProt P14555); assay: Inhibition of human synovial recombinant group 2 secretory phospholipase A2 by liquid scintillation counting
T3 sequence (P14555 whole entry): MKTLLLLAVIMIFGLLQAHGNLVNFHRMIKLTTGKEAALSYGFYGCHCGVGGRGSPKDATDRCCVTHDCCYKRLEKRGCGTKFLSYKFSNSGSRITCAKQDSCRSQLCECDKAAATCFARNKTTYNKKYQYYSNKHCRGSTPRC
Outline: (§3)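 Substrate was E. coli CECT 101 membranes labelled with [3H]oleic acid and autoclaved. Enzyme in 100 mM Tris-HCl/1 mM CaCl2, pH 7.5, was preincubated 5 min at 37 °C with compound or vehicle, then incubated 15 min with membranes. The reaction was stopped with ice-cold BSA (final 0.07%) and centrifuged, and supernatant radioactivity was counted. IC50 from ≥4 concentrations; n = 6.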

[6] = target: Phospholipase A2, major isoenzyme (Sus scrofa) (UniProt P00592); assay: Inhibition of pig pancreatic group 1 secretory phospholipase A2 at 10 uM by liquid scintillation counting; outline: as §3
Neutrophil [7] = assay: Inhibition of cytochalasin B and fMLP-stimulated human neutrophil degranulation assessed as inhibition of elastase release preincubated for 5 mins before cytochalasin B and fMLP challenge measured after 20 mins by microtiter plate assay; format: functional, cell-based
Outline: (§4)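 Neutrophils (2.5 × 10^6/mL) preincubated 5 min with compound or vehicle, then stimulated 10 min at 37 °C with cytochalasin B (10 µM) + FMLP (10 nM). Supernatants incubated 20 min at 37 °C with Boc-L-alanine p-nitrophenyl ester (200 µM); p-nitrophenol read at 414 nm. IC50 from ≥4 concentrations, n = 6.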

[8] = target: T4, Phospholipase A2 (Apis mellifera) (UniProt P00630); assay: Inhibition of bee venom group 3 secretory phospholipase A2 at 10 uM by liquid scintillation counting; outline: as §2
T4 sequence (whole entry): T2 sequence (P00630 whole entry)

[9] = target: Phospholipase A2, major isoenzyme (Sus scrofa, UniProt P00592); assay: Inhibition of pig pancreatic group 1 secretory phospholipase A2 by liquid scintillation counting; outline: as §3
Neutrophil [10] = assay: Inhibition of cytochalasin B and fMLP-stimulated human neutrophil degranulation assessed as inhibition of elastase release at 10 uM preincubated for 5 mins before cytochalasin B and fMLP challenge measured after 20 mins by microtiter plate assay; format: functional; outline: as §4
[11] = target: T5, Phospholipase A2, membrane associated (Homo sapiens) (UniProt P14555); assay: Inhibition of human synovial recombinant group 2 secretory phospholipase A2 at 10 uM by liquid scintillation counting; outline: as §3
T5 sequence (whole entry): T3 sequence (P14555 whole entry)

Neutrophil [12] = assay: Inhibition of TPA-induced chemiluminescence response in human neutrophils at 10 uM after 7 mins; format: functional
Outline: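 Neutrophils (2.5 × 10^6/mL) mixed with luminol (40 µM) and stimulated with 1 µM TPA; chemiluminescence read at 7 min, the time of maximal production. % inhibition at 10 µM; mean ± SEM, n = 6.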

[13] = Cytotoxicity against human neutrophils assessed as inhibition of cell viability at 10 uM after 16 to 40 hrs by MTT assay; format: cell-based, Neutrophil; settings: read-out: INH; outline: as §1
[14] = Homo sapiens, Neutrophil, read-out: IC50

Chain of Acidic phospholipase A2 2 (Naja naja) (P15445 whole entry): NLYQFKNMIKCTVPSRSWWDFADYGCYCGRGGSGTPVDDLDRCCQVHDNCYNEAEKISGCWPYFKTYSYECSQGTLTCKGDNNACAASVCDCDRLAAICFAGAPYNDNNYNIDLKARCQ
Chain of Phospholipase A2, major isoenzyme (Sus scrofa) (P00592 23-146 limits assumed): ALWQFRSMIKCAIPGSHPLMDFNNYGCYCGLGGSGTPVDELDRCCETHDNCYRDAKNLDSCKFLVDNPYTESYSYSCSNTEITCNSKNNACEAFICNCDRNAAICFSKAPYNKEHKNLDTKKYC
Chain of Phospholipase A2, major isoenzyme (P00592 whole entry): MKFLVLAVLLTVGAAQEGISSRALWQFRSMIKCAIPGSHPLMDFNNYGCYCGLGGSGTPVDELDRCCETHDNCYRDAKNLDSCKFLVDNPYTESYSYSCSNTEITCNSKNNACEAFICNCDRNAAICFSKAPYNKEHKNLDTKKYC

Structure (SMILES) | Activity [1] | inhibition [2] | inhibition [3] [%] | inhibition [4] [%] | IC50 (Phospholipase A2) [nM] | IC50 [5] [nM] | inhibition [6] [%] | IC50 (Neutrophil [7]; [14]) [nM] | inhibition [8] [%] | IC50 [9] [nM] | inhibition at 10 µM (Neutrophil [10]) [%] | inhibition [11] [%] | inhibition at 10 µM (Neutrophil [12]) [%] | cytotoxicity at 10 µM [13] [%] | IC50 (Neutrophil [7]; neutrophil)
COC(=O)[C@@]1(O)C=C(OC)C(=O)[C@H]1C[C@@]1(C)CC[C@]2(C)C(C)=CCC[C@H]2[C@H]1C [DYSIDENONE B] | Non-toxic | inactive |  |  |  |  |  |  |  |  |  |  |  |  | 
CC1=C(CC/C(C)=C/CCC2=CC[C@H](C3=CC(=O)O[C@H]3O)O[C@H]2O)C(C)(C)CCC1 |  |  | 17 | 44.6 |  |  |  |  |  |  |  |  |  |  | 
COC1=CC(=O)C(O)=C(C[C@@]2(C)CC[C@]3(C)C(C)=CCC[C@H]3[C@H]2C)C1=O [BOLINAQUINONE] |  | inactive | 26 |  | 100 | 200 | 86.4 | 5200 | 99.1 | 400 | 68.1 | 100 | 40.1 | 14 | 
COC(=O)[C@]1(O)C=C(OC)C(=O)[C@@H]1C[C@@]1(C)CC[C@]2(C)C(C)=CCC[C@H]2[C@H]1C [DYSIDENONE A] | Non-toxic | inactive |  |  |  |  |  |  |  |  |  |  |  |  | 
CC1=CCC[C@H]2[C@@H](C)[C@@](C)(CC3=C(O)C(=O)C=C(NCCS(=O)(=O)O)C3=O)CC[C@]12C [DYSIDINE] | Non-toxic | inactive | 0.7 |  |  | 2000 | 1.2 | 1300 | 33.4 |  | 90.7 | 73.8 | 44.4 | 0.3 | Dose-dependent effect
